Reference: ChEMBL document CHEMBL1158764, “Cytotoxic sesquiterpene lactones from Eupatorium kiirunense, a coastal plant of Taiwan” (2005)
In brackets after ≈: the same amount, converted by molar mass.

Columns and labels:
Assay type in all cases: functional
Settings in all cases: read-out: ED50 (the source's name)
KB = test: Cytotoxicity against human KB cells by methylene blue staining method
Summary of the method: (§1)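 Tumor cells cultured in RPMI-1640 medium and exposed to test sample for 72 h. Growth inhibition read by methylene blue staining (absorbance). ED50 taken as the concentration giving 50% reduction of absorbance relative to untreated cells.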

HeLa = test: Cytotoxicity against human HeLa cells by methylene blue staining method; summary of the method: as §1
[1] = Cytotoxicity against human HEPA 59T/VGH cells by methylene blue staining method; summary of the method: as §1

Row | SMILES | EC50 (KB) | EC50 (HeLa) | EC50 [1]
1 | C=C1C(=O)O[C@H]2/C=C(/COC(C)=O)[C@@H](O)C[C@H]3O[C@@]3(C)C[C@@H](OC(=O)/C(C)=C/C)[C@@H]12 | 4.3 µg/mL (≈ 10.2 µM) | 7.5 µg/mL (≈ 17.8 µM) | 7 µg/mL (≈ 16.6 µM)
2 | C=C1C(=O)O[C@H]2/C=C(/C)[C@H](O)C[C@H]3O[C@@]3(C)C[C@@H](OC(=O)/C(C)=C/C)[C@@H]12 | 3.2 µg/mL (≈ 8.83 µM) | 3.1 µg/mL (≈ 8.55 µM) | 4.4 µg/mL (≈ 12.1 µM)
3 | COc1cccc2c1C(=O)c1c(O)c3c(c(O)c1C2=O)C[C@@](O)(C(=O)CO)C[C@@H]3O[C@H]1C[C@H](N)[C@H](O)[C@H](C)O1 [DOXORUBICIN] | 0.15 µg/mL (≈ 0.276 µM) | 0.14 µg/mL (≈ 0.258 µM) | 0.19 µg/mL (≈ 0.35 µM)
4 | C=C1C(=O)O[C@@H]2/C=C(\C)C(=O)/C=C/[C@](C)(O)C[C@@H](OC(=O)/C(C)=C/C)[C@@H]12 [EUPAHELIANGOLIDE A] | 3.5 µg/mL (≈ 9.71 µM) | 3.3 µg/mL (≈ 9.16 µM) | 3.5 µg/mL (≈ 9.71 µM)
5 | C=C1C(=O)O[C@H]2[C@H]1[C@H](OC(=O)/C(C)=C/C)CC(=C)[C@H](O)[C@@H]1O[C@@H]1[C@]1(C)O[C@H]21 [EUPAKIRUNSIN A] | 5.5 µg/mL (≈ 14.6 µM) | 8.9 µg/mL (≈ 23.6 µM) | 4.4 µg/mL (≈ 11.7 µM)
6 | C=C1C(=O)O[C@H]2/C=C(\C)[C@H](O)/C=C\[C@](C)(O)C[C@@H](OC(=O)/C(C)=C/C)[C@@H]12 [EUPAKIRUNSIN B] | > 20 µg/mL | > 20 µg/mL | > 20 µg/mL
7 | C=C1C(=O)O[C@H]2[C@H]1[C@H](OC(=O)/C(C)=C/C)C[C@H](C)[C@H](O)CC(=O)[C@]1(C)O[C@H]21 [EUPAKIRUNSIN C] | 8.1 µg/mL (≈ 21.4 µM) | 7.1 µg/mL (≈ 18.8 µM) | 8.6 µg/mL (≈ 22.7 µM)
8 | C=C1C(=O)O[C@H]2/C=C(\C)[C@]3(O)CC[C@](C)(C[C@@H](OC(=O)/C(C)=C/C)[C@@H]12)O3 [EUPAKIRUNSIN D] | 4.8 µg/mL (≈ 13.2 µM) | 5.8 µg/mL (≈ 16 µM) | 5 µg/mL (≈ 13.8 µM)
9 | C=C1C(=O)O[C@H]2/C=C(\C)C(=O)[C@@H]3O[C@H]3[C@](C)(O)C[C@@H](OC(=O)/C(C)=C/C)[C@@H]12 [EUPAKIRUNSIN E] | > 20 µg/mL | > 20 µg/mL | > 20 µg/mL
10 | C=C1C(=O)O[C@H]2/C=C(/C)[C@@H](O)C[C@H]3O[C@@]3(C)C[C@@H](OC(=O)/C(C)=C/C)[C@@H]12 [HELIANGIN] | 1.8 µg/mL (≈ 4.97 µM) | 4.4 µg/mL (≈ 12.1 µM) | 2 µg/mL (≈ 5.52 µM)
